Source: ChEMBL document CHEMBL3091381, “In vitro cytotoxicity on human ovarian cancer cells by T-type calcium channel blockers” (Bioorg Med Chem Lett, 2013)
Active and inactive are the calls of the source. The calls are words filed in the database; no cut-off is given here.

How the values were obtained:
A2780 [1] = test: Cell cycle arrest in human A2780 cells assessed as accumulation at sub-G1 phase at 2 to 4 uM after 24 hrs by FACS analysis; assay type: functional
Summary of the method: (§1)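 A2780 or paclitaxel-resistant A2780-T cells treated 24 h with compound at 0, 2, 4, 6 or 8 µM, depending on the series. Fixed cells were washed in PBS and stained 30 min in the dark with PI plus 100 µg/mL DNase-free RNase A. Phase distribution was read by flow cytometry. Means ± SD of three independent experiments; ANOVA with Dunnett's post-hoc test versus untreated control.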

A2780 [2] = test: Cell cycle arrest in human A2780 cells assessed as accumulation at S phase at 6 uM after 24 hrs by FACS analysis; assay type: functional; summary of the method: as §1
A2780 [3] = test: Cell cycle arrest in human A2780 cells assessed as accumulation at sub-G1 phase at 6 uM after 24 hrs by FACS analysis; assay type: functional; summary of the method: as §1
A2780 [4] = test: Cell cycle arrest in human A2780 cells assessed as accumulation at G0/G1 phase at 6 uM after 24 hrs by FACS analysis; assay type: functional; summary of the method: as §1
[5] = Cytotoxicity against human paclitaxel-resistant A2780T cells after 48 hrs by MTT assay; assay type: functional, cell-based; conditions: A2780/Taxol
Summary of the method: (§2)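 MTT viability assay. Cells were seeded and grown 24 h, then exposed 48 h to a range of concentrations of test agent in DMSO (0.1% final), with vehicle-matched DMSO controls. Medium was replaced by 0.5 mg/mL MTT in RPMI with 10% FBS for 2 h at 37 °C. Dye was solubilized and absorbance read. IC50 from dose–response curves, three independent experiments.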

A2780 [6] = test: Cytotoxicity against human A2780 cells after 48 hrs by MTT assay; assay type: functional, cell-based; conditions: A2780, 48 h; summary of the method: as §2
[7] = Ratio of IC50 for mibefradil to compound IC50 for human paclitaxel-resistant A2780T cells; assay type: functional
A2780 [8] = test: Cell cycle arrest in human A2780 cells assessed as accumulation at sub-G1 phase at 8 uM after 24 hrs by FACS analysis (reference value: 3.1%); assay type: functional; summary of the method: as §1
[9] = Cell cycle arrest in human paclitaxel-resistant A2780T cells assessed as accumulation at sub-G1 phase at 8 uM after 24 hrs by FACS analysis; assay type: functional, cell-based; conditions: A2780/Taxol; summary of the method: as §1
[10] = Cell cycle arrest in human paclitaxel-resistant A2780T cells assessed as accumulation at sub-G1 phase at 2 to 4 uM after 24 hrs by FACS analysis; assay type: functional, cell-based; conditions: A2780/Taxol; summary of the method: as §1
SK-OV-3 = test: Cytotoxicity against human SKOV3 cells after 48 hrs by MTT assay; assay type: functional, cell-based; conditions: SK-OV-3, 48 h; summary of the method: as §2
[11] = molecular target: T1, Voltage-dependent T-type calcium channel subunit alpha-1G (Homo sapiens, UniProt O43497); test: Inhibition of t-type Cav3.1 channel (unknown origin) expressed in HEK293 cells assessed as inhibition of 50 ms depolarizing voltage step-induced current by whole cell patch-clamp method; assay type: cell-based
[12] = molecular target: T1, Voltage-dependent T-type calcium channel subunit alpha-1G; test: Inhibition of t-type Cav3.1 channel (unknown origin) expressed in HEK293 cells assessed as inhibition of 50 ms depolarizing voltage step-induced current at 1 uM by whole cell patch-clamp method relative to control; assay type: cell-based
A2780 [13] = test: Cell cycle arrest in human A2780 cells assessed as accumulation at G2/M phase at 6 uM after 24 hrs by FACS analysis; assay type: functional; summary of the method: as §1
A2780 [14] = test: Induction of apoptosis in human A2780 cells assessed as cell shrinkage, membrane blebbing, chromatin condensation and apoptotic body formation at 6 uM after 24 hrs by DAPI staining; assay type: functional, cell-based
Summary of the method: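 A2780 cells exposed 24 h to 6 µM compound, then fixed, washed three times in PBS and stained 5 min with 0.1 µg/mL DAPI. Cells were washed, mounted in PBS with 10% glycerol and examined by fluorescence microscopy for shrinkage, blebbing, chromatin condensation and apoptotic bodies.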

[15] = Cell cycle arrest in human paclitaxel-resistant A2780T cells assessed as accumulation at sub-G1 phase after 24 hrs by FACS analysis; assay type: functional, cell-based; conditions: A2780/Taxol, in the assay text read “G1 phase” for “sub-G1 phase”; summary of the method: as §1
HEK293 = test: Cytotoxicity against human HEK293 cells after 48 hrs by MTT assay; assay type: cell-based; conditions: HEK293, 48 h; summary of the method: as §2
A2780 [16] = test: Cell cycle arrest in human A2780 cells assessed as accumulation at sub-G1 phase after 24 hrs by FACS analysis; assay type: functional, cell-based; conditions: in the assay text read “G1 phase” for “sub-G1 phase”; summary of the method: as §1
Mus musculus = test: Toxicity in BALB/c mouse assessed as mortality at 40 mg/kg, po for 2 weeks; assay type: organism-based; design: dose 40 mg/kg, route oral; conditions: in vivo, 336 h

T1 sequence (O43497 whole entry): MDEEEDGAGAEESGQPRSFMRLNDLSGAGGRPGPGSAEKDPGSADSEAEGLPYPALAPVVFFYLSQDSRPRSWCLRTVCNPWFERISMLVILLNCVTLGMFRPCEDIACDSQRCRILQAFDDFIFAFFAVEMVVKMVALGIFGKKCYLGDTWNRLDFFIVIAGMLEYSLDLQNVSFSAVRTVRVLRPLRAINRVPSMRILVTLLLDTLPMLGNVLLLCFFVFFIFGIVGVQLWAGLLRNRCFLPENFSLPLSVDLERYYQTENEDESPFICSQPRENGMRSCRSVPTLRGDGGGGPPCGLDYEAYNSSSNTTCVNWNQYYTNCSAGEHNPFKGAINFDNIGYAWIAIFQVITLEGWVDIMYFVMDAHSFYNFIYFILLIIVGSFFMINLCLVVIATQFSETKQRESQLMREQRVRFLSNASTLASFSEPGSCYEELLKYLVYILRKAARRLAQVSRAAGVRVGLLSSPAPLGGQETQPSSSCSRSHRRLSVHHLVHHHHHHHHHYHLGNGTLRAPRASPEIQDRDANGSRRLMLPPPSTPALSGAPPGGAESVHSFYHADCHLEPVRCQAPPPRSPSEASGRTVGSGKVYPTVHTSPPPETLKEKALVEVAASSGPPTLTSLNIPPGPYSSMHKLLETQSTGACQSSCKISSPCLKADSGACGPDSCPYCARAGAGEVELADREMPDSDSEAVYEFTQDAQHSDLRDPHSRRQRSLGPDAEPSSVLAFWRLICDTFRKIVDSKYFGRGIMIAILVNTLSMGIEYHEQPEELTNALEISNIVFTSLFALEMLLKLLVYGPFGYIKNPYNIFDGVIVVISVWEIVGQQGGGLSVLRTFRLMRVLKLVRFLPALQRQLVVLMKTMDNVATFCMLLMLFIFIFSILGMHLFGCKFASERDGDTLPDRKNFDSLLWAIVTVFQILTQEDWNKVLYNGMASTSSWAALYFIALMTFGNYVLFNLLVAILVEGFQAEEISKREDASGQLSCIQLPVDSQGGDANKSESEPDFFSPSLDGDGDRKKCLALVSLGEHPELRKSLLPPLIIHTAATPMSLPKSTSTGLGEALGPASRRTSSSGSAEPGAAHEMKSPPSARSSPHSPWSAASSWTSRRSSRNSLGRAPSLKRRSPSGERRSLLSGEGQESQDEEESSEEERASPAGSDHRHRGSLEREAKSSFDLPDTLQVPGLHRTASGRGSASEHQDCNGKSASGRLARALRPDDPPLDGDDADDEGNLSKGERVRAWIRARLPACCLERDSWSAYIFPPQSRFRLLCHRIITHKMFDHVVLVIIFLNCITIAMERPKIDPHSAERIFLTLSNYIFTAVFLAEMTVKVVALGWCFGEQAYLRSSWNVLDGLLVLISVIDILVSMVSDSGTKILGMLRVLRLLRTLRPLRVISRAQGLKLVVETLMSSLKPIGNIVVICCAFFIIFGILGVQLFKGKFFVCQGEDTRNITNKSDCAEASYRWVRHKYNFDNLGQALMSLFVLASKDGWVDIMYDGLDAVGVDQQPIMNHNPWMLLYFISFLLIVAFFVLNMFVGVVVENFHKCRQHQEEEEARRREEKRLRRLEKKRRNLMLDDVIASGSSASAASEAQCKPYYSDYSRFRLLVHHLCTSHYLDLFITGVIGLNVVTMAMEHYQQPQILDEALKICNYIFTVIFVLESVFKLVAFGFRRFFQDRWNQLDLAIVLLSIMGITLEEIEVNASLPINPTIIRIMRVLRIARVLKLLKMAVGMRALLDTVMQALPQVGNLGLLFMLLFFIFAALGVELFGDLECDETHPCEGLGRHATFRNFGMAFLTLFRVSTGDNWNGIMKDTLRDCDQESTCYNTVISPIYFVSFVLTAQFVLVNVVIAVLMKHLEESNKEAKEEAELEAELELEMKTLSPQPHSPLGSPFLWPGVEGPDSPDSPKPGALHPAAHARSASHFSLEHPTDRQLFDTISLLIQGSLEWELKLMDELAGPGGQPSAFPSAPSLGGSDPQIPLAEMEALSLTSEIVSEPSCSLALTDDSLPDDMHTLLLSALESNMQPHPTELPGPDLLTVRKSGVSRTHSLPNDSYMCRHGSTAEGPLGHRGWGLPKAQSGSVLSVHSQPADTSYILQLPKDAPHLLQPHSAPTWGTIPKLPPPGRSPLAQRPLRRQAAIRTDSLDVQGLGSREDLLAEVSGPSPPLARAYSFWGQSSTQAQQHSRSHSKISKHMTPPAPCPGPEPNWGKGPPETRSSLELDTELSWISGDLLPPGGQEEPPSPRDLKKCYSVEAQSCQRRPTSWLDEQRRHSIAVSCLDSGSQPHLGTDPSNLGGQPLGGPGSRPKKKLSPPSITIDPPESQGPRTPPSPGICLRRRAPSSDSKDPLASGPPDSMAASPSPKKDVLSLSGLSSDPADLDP

Compound	IC50 [5] [nM]	IC50 (A2780 [6]) [nM]	IC50 (SK-OV-3) [nM]	IC50 [11] [nM]	inhibition [12] [%]	further results
CN(C)CCCCCN(C)C1=Nc2ccccc2C(CC(=O)NCc2ccccc2)N1c1ccc(-c2ccccc2)cc1 (stereo not given)	1600	1060	2470	260	76.6	Activity (A2780 [1]): 61.4%; Activity (A2780 [2]): 5.8%; Activity (A2780 [3]): 63.3%; Activity (A2780 [4]): 25.6%; Ratio IC50 [7]: 20; Activity (A2780 [8]): 71.4%; Activity [9]: 95.4%; Activity [10]: 14.7%; Activity (A2780 [13]): 5.3%
CN(C)CCN1CCN(C2=Nc3ccccc3C(CC(=O)NCc3ccccc3)N2c2ccc(-c3ccccn3)cc2)CC1 (stereo not given)	> 5000	> 5000			32.3	
CN(C)CCN1CCN(C2=Nc3ccccc3C(CC(=O)NCc3ccncc3)N2c2ccc(-c3ccccc3)cc2)CC1 (stereo not given)	> 5000	> 5000	11700		29.1	
COc1ccc(CNC(=O)CC2c3ccccc3N=C(N(C)CCCCCN(C)C)N2c2ccc(-c3ccccc3)cc2)cc1 (stereo not given)	2520	1380	4460	390	68.2	
CN(C)CCCCCCN(C)C1=Nc2ccccc2C(CC(=O)NCc2ccccc2)N1c1ccc(-c2ccccc2)cc1 (stereo not given)	1740	1190	5780	550	66.7	Ratio IC50 [7]: 20
CN(C)CCCCCN(C)C1=Nc2ccccc2C(CC(=O)NCc2ccccc2)N1c1ccc(-c2ccccn2)cc1 (stereo not given)	> 5000		2410		30.9	
Cc1ccc(CNC(=O)CC2c3ccccc3N=C(N3CCN(CCN(C)C)CC3)N2c2ccc(-c3ccccc3)cc2)cc1 (stereo not given)	3520	1600	2330	460	57.8	
COc1ccc(CNC(=O)CC2c3ccccc3N=C(N3CCN(CCN(C)C)CC3)N2c2ccc(-c3ccccc3)cc2)cc1 (stereo not given)	3820	1440	2470	310	75.9	Activity (A2780 [14]): Active; Activity (A2780 [2]): 7.3%; Activity (A2780 [3]): 21.6%; Activity (A2780 [4]): 63.8%; Activity [15]: Dose-dependent effect; IC50 (HEK293): 9280 nM; Activity (A2780 [16]): Dose-dependent effect; Activity (Mus musculus): Non-toxic; Activity (A2780 [13]): 7.3%
COCC(=O)O[C@]1(CCN(C)CCCc2nc3ccccc3[nH]2)CCc2cc(F)ccc2[C@@H]1C(C)C [MIBEFRADIL]	35300	24200	20500		55.1	
CN(C)CCN1CCN(C2=Nc3ccccc3C(CC(=O)NCc3ccc(F)cc3)N2c2ccc(-c3ccccc3)cc2)CC1 (stereo not given)	4000	1600	3090	320	81	Activity (A2780 [14]): Active; Activity (A2780 [2]): 7.1%; Activity (A2780 [3]): 18.1%; Activity (A2780 [4]): 66.7%; Activity [15]: Dose-dependent effect; IC50 (HEK293): 10000 nM; Activity (A2780 [16]): Dose-dependent effect; Activity (Mus musculus): Non-toxic; Activity (A2780 [13]): 8.1%
CN(C)CCN1CCN(C2=Nc3ccccc3C(CC(=O)NCc3ccccn3)N2c2ccc(-c3ccccc3)cc2)CC1 (stereo not given)	> 5000	4860	5080		43.9	
CN(C)CCCCN(C)C1=Nc2ccccc2C(CC(=O)NCc2ccccc2)N1c1ccc(-c2ccccc2)cc1 (stereo not given)	3970	1650	9780	310	81.7	
CN(C)CCN1CCN(C2=Nc3ccccc3C(CC(=O)NCc3ccccc3)N2c2ccc(-c3ccccc3)cc2)CC1 (stereo not given)	2390	1390	1970		46.8	
